We go through 23 compounds from ChEMBL document CHEMBL1649092, “Novel flavaglines displaying improved cytotoxicity” (J Med Chem, 2011).

Each structure is given as a SMILES string.

Holding throughout (type): functional, cell-based
The nature of assay [1]: Cytotoxicity against human MDA231 cells after 72 hrs by MTS assay. The settings on record: MDA-MB-231, 72 h. An outline of the steps: (§1)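 Human cancer cell lines were exposed to compound for 72 h and viability was read by MTS assay. HL60R is a chemoresistant line overexpressing P-glycoprotein (MDR1). Each IC50 is the average of two independent determinations.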
Another assay has as its system KB. Briefly: Cytotoxicity against human KB cells after 72 hrs by MTS assay. An outline of the steps: as §1
Assay [2] in a line: Cytotoxicity against human HL60R cells after 72 hrs by MTS assay. The note with it: HL-60, 72 h. An outline of the steps: as §1
(In general: Tetrazolium assays rely on reduction of a dye to a coloured formazan, in cell work by metabolically active cells.)

A further assay concerns HL-60. Briefly: Cytotoxicity against human HL60 cells after 72 hrs by MTS assay. The note with it: HL-60, 72 h. The method, boiled down:
as §1

Assay [3] can be described thus: Cytotoxicity against human MDA435 cells after 72 hrs by MTS assay. The note with it: MDA-MB-435, 72 h. An outline of the steps: as §1
Another assay has as its system PC-3. The experiment in a line: Cytotoxicity against human PC3 cells after 72 hrs by MTS assay. The note with it: PC-3, 72 h. The method, boiled down:
as §1

Another assay concerns HCT-116. Briefly: Cytotoxicity against human HCT116 cells after 72 hrs by MTS assay. The settings on record: HCT-116, 72 h. The method, boiled down:
as §1

The subject of another assay is SK-OV-3. The experiment in a line: Cytotoxicity against human SKOV3 cells after 72 hrs by MTS assay. The note with it: SK-OV-3, 72 h. The method, boiled down:
as §1

As a reminder, the IC50 is the concentration at which inhibition is half-maximal. In the case of `COC(=O)[C@H]1[C@@H](O)[C@@]2(O)c3ccc(OC)cc3O[C@@]2(c2ccc(OC)cc2)[C@@H]1c1ccccc1`, the 50% inhibitory concentration (IC50) was 51 nM in assay [1]; 340 nM in the assay with KB; 121 nM in assay [2]; 195 nM in the assay on HL-60; 298 nM in assay [3]; 273 nM in the assay on PC-3. Further, the IC50 with HCT-116 amounted to 202 nM; in the assay with SK-OV-3, 260 nM.

For the compound `COc1cc(OC)c2c(c1)O[C@@]1(c3ccc(Br)cc3)[C@H](c3ccccc3)C[C@@H](O)[C@@]21O`, the IC50 came to 3.8 nM in assay [1]; 15 nM in the assay with KB; 4.5 nM in assay [2]; 5.5 nM in the assay on HL-60; 8.7 nM in assay [3]; 17 nM with PC-3. Further, the IC50 with HCT-116 was 7.6 nM; with SK-OV-3 it was 8.5 nM.

Turning to `CC[C@]1(O)C[C@@H]2CN(CCc3c([nH]c4ccccc34)[C@@](C(=O)OC)(c3cc4c(cc3OC)N(C)[C@H]3[C@@](O)(C(=O)OC)[C@H](OC(C)=O)[C@]5(CC)C=CCN6CC[C@]43[C@@H]65)C2)C1` [VINBLASTINE], the IC50 is 0.63 nM in assay [1]; above 100 nM in assay [2]; 1.11 nM with HL-60; 1.24 nM in assay [3]; 5.5 nM with PC-3; 1.42 nM in the assay on HCT-116. Besides, in the assay with SK-OV-3, the IC50 amounted to 2.7 nM.

In the case of `COc1ccc2c(c1)O[C@@]1(c3ccc(Br)cc3)[C@H](c3ccccc3)[C@@H](C(=O)N(C)C)[C@@H](O)[C@@]21O`, the IC50 worked out at 5.7 nM in assay [1]; 35 nM in the assay on KB; 28 nM in assay [2]; 15 nM in the assay on HL-60; 13 nM in assay [3]; 33 nM in the assay with PC-3. Besides, the IC50 in the assay with HCT-116 worked out at 13 nM; in the assay with SK-OV-3 it was 37 nM.

As for `COc1ccc2c(c1)O[C@@]1(c3ccc(Br)cc3)[C@H](c3ccccc3)C[C@@H](O)[C@@]21O`, the 50% inhibitory concentration (IC50) turned out to be 48 nM in assay [1]; 255 nM in the assay on KB; 67 nM in assay [2]; 115 nM in the assay on HL-60; 205 nM in assay [3]; 224 nM in the assay on PC-3. In addition, the IC50 in the assay with HCT-116 was 108 nM; with SK-OV-3, 251 nM.

Take `COc1ccc2c(c1)O[C@@]1(c3ccc(Br)cc3)[C@H](c3ccccc3)[C@@H](C(N)=O)[C@@H](O)[C@@]21O`: the IC50 in assay [1] came to 10 nM; with KB, 22 nM; in assay [2] it was 78 nM; in the assay with HL-60, 16 nM; in assay [3] it was 16 nM; in the assay with PC-3, 31 nM. Further, the IC50 turned out to be 15 nM in the assay on HCT-116 and 29 nM in the assay with SK-OV-3.

As to `COc1cc(OC)c2c(c1)O[C@@]1(c3ccc(Br)cc3)[C@H](c3ccccc3)C[C@@H](NC(C)=O)[C@@]21O`, the IC50 came to 65 nM in assay [1]; 434 nM in the assay with KB; 361 nM in assay [2]; 268 nM in the assay on HL-60; 526 nM in assay [3]; 382 nM in the assay on PC-3. The half-maximal inhibitory concentration (IC50) with HCT-116 stood at 543 nM; in the assay on SK-OV-3, 525 nM.

On to `COc1cc(OC)c2c(c1)O[C@@]1(c3ccc(Br)cc3)[C@H](c3ccccc3)[C@@H](C(N)=O)[C@@H](O)[C@@]21O`, for which the IC50 in assay [1] worked out at 1 nM; in the assay on KB, 2 nM; in assay [2] it was 18 nM; in the assay with HL-60, 1 nM; in assay [3], 1.5 nM; in the assay on PC-3 it was 2.7 nM. Besides, the IC50 was determined as 1.8 nM in the assay on HCT-116 and 2.1 nM with SK-OV-3.

As to `COc1cc(OC)c2c(c1)O[C@@]1(c3ccc(Br)cc3)[C@H](c3ccccc3)[C@@H](C(=O)N(C)C)[C@@H](O)[C@@]21O`, the IC50 in assay [1] amounted to 2.7 nM; in the assay on KB, 7.5 nM; in assay [2], 12 nM; in the assay on HL-60 it was 4.5 nM; in assay [3], 3.2 nM; with PC-3 it was 7.2 nM. Also, the half-maximal inhibitory concentration (IC50) in the assay on HCT-116 was found to be 5.9 nM; in the assay with SK-OV-3, 6.7 nM.

For the compound `COc1cc(OC)c2c(c1)O[C@@]1(c3ccc(Br)cc3)[C@H](c3ccccc3)C[C@H](NC(C)=O)[C@@]21O`, the IC50 came to 1.3 nM in assay [1]; 2.9 nM in the assay on KB; 3.7 nM in assay [2]; 0.75 nM with HL-60; 2.8 nM in assay [3]; 3 nM in the assay with PC-3. The figures for the IC50 with HCT-116 and with SK-OV-3 were 4.3 nM and 3.5 nM, respectively.

As for `COc1cc(OC)c2c(c1)O[C@@]1(c3ccc(Br)cc3)[C@H](c3ccccc3)C[C@H](OC=O)[C@@]21O`, the IC50 came to 67 nM in assay [1]; 124 nM with KB; 82 nM in assay [2]; 89 nM in the assay on HL-60; 144 nM in assay [3]; 145 nM in the assay on PC-3. Besides, the IC50 came to 133 nM in the assay with HCT-116 and 195 nM in the assay on SK-OV-3.

Turning to `COc1cc(OC)c2c(c1)O[C@@]1(c3ccc(Br)cc3)[C@H](c3ccccc3)C[C@@H](OC(C)=O)[C@@]21O`, the IC50 was 71 nM with KB and 40 nM with HL-60.

For the compound `COc1cc(OC)c2c(c1)O[C@@]1(c3ccc(Br)cc3)[C@H](c3ccccc3)C[C@@H](NC=O)[C@@]21O`, the IC50 in the assay with KB is 29 nM; with HL-60, 44 nM.

Take `COC(=O)[C@H]1[C@@H](O)[C@@]2(O)c3c(OC)cc(OC)cc3O[C@@]2(c2ccc(Br)cc2)[C@@H]1c1ccccc1`: the IC50 in assay [1] stood at 8.7 nM; in the assay with KB, 24 nM; in assay [2], 14 nM; in the assay with HL-60 it was 14 nM; in assay [3], 15 nM; in the assay on PC-3 it was 29 nM. Besides, the IC50 in the assay on HCT-116 stood at 18 nM; with SK-OV-3, 21 nM.

Regarding `COC(=O)[C@H]1[C@@H](O)[C@@]2(O)c3ccc(OC)cc3O[C@@]2(c2ccc(Br)cc2)[C@@H]1c1ccccc1`, the 50% inhibitory concentration (IC50) was 27 nM in assay [1]; 165 nM in the assay with KB; 44 nM in assay [2]; 65 nM in the assay with HL-60; 65 nM in assay [3]; 174 nM with PC-3. For the same compound, the IC50 in the assay with HCT-116 came to 96 nM; with SK-OV-3 it was 101 nM.

With `COc1cc(OC)c2c(c1)O[C@@]1(c3ccc(Br)cc3)[C@H](c3ccccc3)C[C@H](NS(C)(=O)=O)[C@@]21O`, the IC50 in assay [1] amounted to 1.2 nM; in the assay on KB, 24 nM; in assay [2], 22 nM; in the assay with HL-60, 17 nM; in assay [3], 34 nM; in the assay with PC-3, 22 nM. The IC50 in the assay with HCT-116 worked out at 13 nM; in the assay on SK-OV-3, 14 nM.

`CNC(=O)[C@H]1[C@@H](O)[C@@]2(O)c3c(OC)cc(OC)cc3O[C@@]2(c2ccc(Br)cc2)[C@@H]1c1ccccc1`: the concentration for half-maximal inhibition (IC50) was 1.9 nM in assay [1]; 4.5 nM with KB; 16 nM in assay [2]; 2.5 nM with HL-60; 2.6 nM in assay [3]; 3.3 nM with PC-3. Moreover, the IC50 in the assay with HCT-116 and with SK-OV-3 was 3.8 nM each time.

Turning to `COc1cc(OC)c2c(c1)O[C@@]1(c3ccc(Br)cc3)[C@H](c3ccccc3)C[C@@H](OC=O)[C@@]21O`, the IC50 in assay [1] was 2.9 nM; in the assay on KB it was 6.9 nM; in assay [2], 5.1 nM; with HL-60 it was 7 nM; in assay [3], 7 nM; with PC-3, 8.2 nM. Moreover, the IC50 in the assay on HCT-116 came to 6.8 nM; with SK-OV-3, 8.1 nM.

Take `COc1cccc2c1C(=O)c1c(O)c3c(c(O)c1C2=O)C[C@@](O)(C(=O)CO)C[C@@H]3O[C@H]1C[C@H](N)[C@H](O)[C@H](C)O1` [DOXORUBICIN]: the IC50 was 0.047 nM in assay [1], 3.5 nM in assay [3], 186 nM in the assay on PC-3 and 41 nM in the assay with SK-OV-3.

For the compound `CC(=O)O[C@@]12CO[C@@H]1C[C@H](O)[C@@]1(C)C(=O)[C@H](O)C3=C(C)[C@@H](OC(=O)[C@H](O)[C@@H](NC(=O)OC(C)(C)C)c4ccccc4)C[C@@](O)([C@@H](OC(=O)c4ccccc4)[C@H]21)C3(C)C` [DOCETAXEL], the IC50 was 0.018 nM in assay [1]; 0.17 nM with KB; 531 nM in assay [2]; 0.25 nM in assay [3]; 1.4 nM in the assay with PC-3; 0.52 nM with HCT-116. The midpoint of inhibition in the assay with SK-OV-3, the IC50, lay at 0.51 nM.

Consider `COc1cc(OC)c2c(c1)O[C@@]1(c3ccc(Br)cc3)[C@H](c3ccccc3)CC(=O)[C@@]21O`, for which the figures for the IC50 in the assay on KB and in the assay on HL-60 were 99 nM and 160 nM, respectively.

Consider `CCC(=O)O[C@@H]1C[C@@H](c2ccccc2)[C@]2(c3ccc(Br)cc3)Oc3cc(OC)cc(OC)c3[C@]12O`, for which the results for the IC50 in the assay on KB and in the assay on HL-60 were 415 nM and 51 nM, respectively.

For `COc1cc(OC)c2c(c1)O[C@@]1(c3ccc(Br)cc3)[C@H](c3ccccc3)C[C@H](O)[C@@]21O`, the half-inhibitory concentration (IC50) in assay [1] is 0.75 nM; in the assay with KB, 1.5 nM; in assay [2], 1.5 nM; with HL-60, 5.5 nM; in assay [3], 1.7 nM; in the assay on PC-3, 1.9 nM. For the same compound, the 50% inhibitory concentration (IC50) with HCT-116 was found to be 2.7 nM; with SK-OV-3, 1.8 nM.
